Among the data in ChEMBL document CHEMBL4706593, “Induced protein degradation of histone deacetylases 3 (HDAC3) by proteolysis targeting chimera (PROTAC)” (Eur J Med Chem, 2020) are Activity, viability and IC50 values, retold here.

Data set [1] in a line: Down regulation of NFkappaB p65 expression in LPS/IFNgamma-induced mouse RAW264.7 cells at 10 uM incubated for 20 hrs followed by LPS/IFNgamma stimulation and measured after 4 hrs by Western blot analysis. Particulars: raw264.7, 24 h. In short, it runs like this:
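RAW264.7 cells treated and NF-κB p65 protein measured by western blot with p65 antibody (1:2500), β-actin loading control, HRP secondary and chemiluminescent detection.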

Data set [2] is described as follows: Cytotoxicity against mouse RAW264.7 cells assessed as cell survival up to 10 uM measured after 24 hrs by MTS assay relative to control. It counts as cell-based. As to conditions: read-out: Survival. Summed up:
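RAW264.7 macrophages (ATCC, passage 5–16) grown in DMEM GlutaMAX with 10% heated FBS at 37 °C, 5% CO2. Cells seeded at 25,000 cells/cm2 and treated the next day in fresh medium with compound up to 10 μM for 24 h at 37 °C. CellTiter 96 AQueous One (MTS) reagent added for 2 h at 37 °C in the dark, absorbance read at 490 nm, expressed as % of control.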
On the technique in general: Formazan colour is commonly taken as a measure of viable cells.

The target of a further data set is Histone deacetylase 1 (Homo sapiens, UniProt Q13547). Nature of the data set: Inhibition of recombinant human C-terminal His/FLAG-tagged HDAC1 (1 to 482 residues) expressed in Sf9 insect cells using Boc-Lys(epsilon-Ac)-AMC as substrate measured after 90 mins by fluorescence assay.
Histone deacetylase 1, sequence (Q13547 whole entry, the tested form may be a part): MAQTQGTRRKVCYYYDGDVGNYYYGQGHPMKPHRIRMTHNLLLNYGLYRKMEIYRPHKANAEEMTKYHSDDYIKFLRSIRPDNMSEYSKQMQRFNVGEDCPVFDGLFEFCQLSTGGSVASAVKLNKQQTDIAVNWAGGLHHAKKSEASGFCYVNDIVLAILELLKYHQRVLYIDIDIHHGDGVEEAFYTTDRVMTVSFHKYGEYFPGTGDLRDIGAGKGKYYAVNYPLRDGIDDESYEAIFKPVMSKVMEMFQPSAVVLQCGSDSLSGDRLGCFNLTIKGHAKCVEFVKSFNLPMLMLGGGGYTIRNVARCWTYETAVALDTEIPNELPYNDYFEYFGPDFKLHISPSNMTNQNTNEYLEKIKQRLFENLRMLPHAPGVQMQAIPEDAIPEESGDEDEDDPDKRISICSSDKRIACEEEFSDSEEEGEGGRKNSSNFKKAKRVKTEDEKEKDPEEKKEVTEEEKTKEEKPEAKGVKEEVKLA
In another data set the target is Histone deacetylase 2 (Homo sapiens, UniProt Q92769). Nature of the data set: Inhibition of recombinant human full-length C-terminal FLAG-tagged HDAC2 expressed in baculovirus infected Sf9 insect cells using Boc-Lys(epsilon-Ac)-AMC as substrate measured after 90 mins by fluorescence assay.
Histone deacetylase 2, sequence (Q92769 whole entry, the tested form may be a part): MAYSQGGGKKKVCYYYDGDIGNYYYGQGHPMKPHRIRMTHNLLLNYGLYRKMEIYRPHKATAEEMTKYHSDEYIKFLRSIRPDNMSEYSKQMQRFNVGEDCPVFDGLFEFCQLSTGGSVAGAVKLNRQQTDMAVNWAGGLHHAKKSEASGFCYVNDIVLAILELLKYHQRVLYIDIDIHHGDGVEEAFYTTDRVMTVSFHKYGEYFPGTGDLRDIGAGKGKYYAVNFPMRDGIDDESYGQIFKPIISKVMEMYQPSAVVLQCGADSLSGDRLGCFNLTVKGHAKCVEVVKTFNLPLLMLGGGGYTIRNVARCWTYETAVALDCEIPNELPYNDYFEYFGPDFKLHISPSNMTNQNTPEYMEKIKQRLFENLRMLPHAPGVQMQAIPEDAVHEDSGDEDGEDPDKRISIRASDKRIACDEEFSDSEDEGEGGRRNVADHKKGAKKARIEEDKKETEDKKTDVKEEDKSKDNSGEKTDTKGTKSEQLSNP
The target of data set [3] is Histone deacetylase 3/Nuclear receptor corepressor 2 (HDAC3/NCoR2) (Homo sapiens, UniProt O15379). Nature of the data set: Inhibition of human recombinant C-terminal His-tagged HDAC3 (1 to 428 residues)/N-terminal GST-tagged NCOR2 (395 to 489 residues) expressed in baculovirus infected Sf9 insect cells using Boc-Lys(epsilon-Ac)-AMC as substrate measured after 90 mins by fluorescence assay. In short, it runs like this:
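Incubated with inhibitor dilutions (in 10% DMSO/buffer) and Boc-Lys(ε-Ac)-AMC, 90 min at 37 °C. Stopped with trypsin plus 200 µM vorinostat, 30 min at 37 °C.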

Data set [4] has as its target T1, Protein cereblon/Histone deacetylase 1 (Mus musculus) (UniProt O09106+Q8C7D2). Nature of the data set: Protac activity at CRBN/HDAC1 in mouse RAW264.7 cells assessed as induction of HDAC1 degradation at 10 uM by Western blot analysis. It counts as cell-based. In short, it runs like this: (§1)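 RAW264.7 macrophages treated at 10 µM. Cells lysed in ice-cold HEPES/MgCl2/EDTA/0.5% Triton X-100 with protease inhibitors, protein by BCA, 4–12% Bis-Tris SDS-PAGE, PVDF transfer. Probed with HDAC1, HDAC2 or HDAC3 antibodies (1:2000) and β-actin, then HRP secondary and chemiluminescence. Bands quantified by densitometry as fold of untreated control, mean ± SD of 2 independent experiments.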
In general terms: In western blotting, separated proteins are transferred to a membrane and probed.

The target in data set [5] is T2, Protein cereblon/Histone deacetylase 3 (Mus musculus) (UniProt O88895+Q8C7D2). Nature of the data set: Protac activity at CRBN/HDAC3 in mouse RAW264.7 cells assessed as induction of HDAC3 degradation at 10 uM by Western blot analysis. It counts as cell-based. In short, it runs like this:
as §1

Data set [6] has as its target T2, Protein cereblon/Histone deacetylase 3 (Mus musculus). Nature of the data set: Protac activity at CRBN/HDAC3 in mouse RAW264.7 cells assessed as induction of HDAC3 degradation at 10 to 100 uM measured after 24 hrs by Western blot analysis. It counts as cell-based. Particulars: dose 10-100 µM. In short, it runs like this: (§2)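 RAW264.7 macrophages exposed to 1–100 µM for HDAC1/2/3 level assessment. Protein read by western blot: lysis, BCA, Bis-Tris SDS-PAGE, PVDF, overnight 4 °C primary antibodies (HDAC1, 2, 3 at 1:2000; β-actin 1:10000), HRP secondaries, chemiluminescence.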

Data set [7] addresses T1, Protein cereblon/Histone deacetylase 1 (Mus musculus). Nature of the data set: Protac activity at CRBN/HDAC1 in mouse RAW264.7 cells assessed as induction of HDAC1 degradation at 30 to 100 uM measured after 24 hrs by Western blot analysis. Format: cell-based. Particulars: dose 30-100 µM. Summed up:
as §2

Data set [8] concerns the target T3, Protein cereblon/Histone deacetylase 2 (Mus musculus) (UniProt P70288+Q8C7D2). Nature of the data set: Protac activity at CRBN/HDAC2 in mouse RAW264.7 cells assessed as induction of HDAC2 degradation at 100 uM measured after 24 hrs by Western blot analysis. Format: cell-based. In short, it runs like this: as §2
Data set [9] addresses Protein cereblon/Histone deacetylase 3 (Homo sapiens) (UniProt O15379+Q96SW2). Nature of the data set: Protac activity at CRBN/HDAC3 in human A549 cells assessed as induction of HDAC3 degradation up to 50 uM by Western blot analysis. It counts as cell-based. Particulars: dose microM <=50.
The target in data set [10] is T3, Protein cereblon/Histone deacetylase 2 (Mus musculus). Nature of the data set: Protac activity at CRBN/HDAC2 in mouse RAW264.7 cells assessed as induction of HDAC2 degradation at 10 uM by Western blot analysis. Format: cell-based. Summed up:
as §1

Each structure is given as a SMILES string. The source made the active and inactive calls. The rule behind the calls is not given here.

Histone deacetylase 3/Nuclear receptor corepressor 2 (HDAC3/NCoR2), sequence (O15379 whole entry, the tested form may be a part): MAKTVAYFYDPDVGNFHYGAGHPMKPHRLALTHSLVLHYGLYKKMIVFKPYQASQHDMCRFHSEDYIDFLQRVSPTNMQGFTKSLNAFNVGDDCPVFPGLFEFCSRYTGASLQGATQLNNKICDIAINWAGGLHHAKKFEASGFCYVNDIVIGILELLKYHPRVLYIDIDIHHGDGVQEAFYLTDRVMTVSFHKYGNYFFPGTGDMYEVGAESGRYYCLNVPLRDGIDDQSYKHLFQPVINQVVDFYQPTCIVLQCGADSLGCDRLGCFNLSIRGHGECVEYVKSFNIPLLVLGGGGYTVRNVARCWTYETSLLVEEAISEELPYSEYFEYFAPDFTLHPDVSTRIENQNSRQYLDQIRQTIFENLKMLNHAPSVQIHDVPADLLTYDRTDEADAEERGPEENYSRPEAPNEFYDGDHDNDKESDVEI
Histone deacetylase 3/Nuclear receptor corepressor 2 (HDAC3/NCoR2), sequence (Q9Y618 whole entry, further chain, the tested form may be a part): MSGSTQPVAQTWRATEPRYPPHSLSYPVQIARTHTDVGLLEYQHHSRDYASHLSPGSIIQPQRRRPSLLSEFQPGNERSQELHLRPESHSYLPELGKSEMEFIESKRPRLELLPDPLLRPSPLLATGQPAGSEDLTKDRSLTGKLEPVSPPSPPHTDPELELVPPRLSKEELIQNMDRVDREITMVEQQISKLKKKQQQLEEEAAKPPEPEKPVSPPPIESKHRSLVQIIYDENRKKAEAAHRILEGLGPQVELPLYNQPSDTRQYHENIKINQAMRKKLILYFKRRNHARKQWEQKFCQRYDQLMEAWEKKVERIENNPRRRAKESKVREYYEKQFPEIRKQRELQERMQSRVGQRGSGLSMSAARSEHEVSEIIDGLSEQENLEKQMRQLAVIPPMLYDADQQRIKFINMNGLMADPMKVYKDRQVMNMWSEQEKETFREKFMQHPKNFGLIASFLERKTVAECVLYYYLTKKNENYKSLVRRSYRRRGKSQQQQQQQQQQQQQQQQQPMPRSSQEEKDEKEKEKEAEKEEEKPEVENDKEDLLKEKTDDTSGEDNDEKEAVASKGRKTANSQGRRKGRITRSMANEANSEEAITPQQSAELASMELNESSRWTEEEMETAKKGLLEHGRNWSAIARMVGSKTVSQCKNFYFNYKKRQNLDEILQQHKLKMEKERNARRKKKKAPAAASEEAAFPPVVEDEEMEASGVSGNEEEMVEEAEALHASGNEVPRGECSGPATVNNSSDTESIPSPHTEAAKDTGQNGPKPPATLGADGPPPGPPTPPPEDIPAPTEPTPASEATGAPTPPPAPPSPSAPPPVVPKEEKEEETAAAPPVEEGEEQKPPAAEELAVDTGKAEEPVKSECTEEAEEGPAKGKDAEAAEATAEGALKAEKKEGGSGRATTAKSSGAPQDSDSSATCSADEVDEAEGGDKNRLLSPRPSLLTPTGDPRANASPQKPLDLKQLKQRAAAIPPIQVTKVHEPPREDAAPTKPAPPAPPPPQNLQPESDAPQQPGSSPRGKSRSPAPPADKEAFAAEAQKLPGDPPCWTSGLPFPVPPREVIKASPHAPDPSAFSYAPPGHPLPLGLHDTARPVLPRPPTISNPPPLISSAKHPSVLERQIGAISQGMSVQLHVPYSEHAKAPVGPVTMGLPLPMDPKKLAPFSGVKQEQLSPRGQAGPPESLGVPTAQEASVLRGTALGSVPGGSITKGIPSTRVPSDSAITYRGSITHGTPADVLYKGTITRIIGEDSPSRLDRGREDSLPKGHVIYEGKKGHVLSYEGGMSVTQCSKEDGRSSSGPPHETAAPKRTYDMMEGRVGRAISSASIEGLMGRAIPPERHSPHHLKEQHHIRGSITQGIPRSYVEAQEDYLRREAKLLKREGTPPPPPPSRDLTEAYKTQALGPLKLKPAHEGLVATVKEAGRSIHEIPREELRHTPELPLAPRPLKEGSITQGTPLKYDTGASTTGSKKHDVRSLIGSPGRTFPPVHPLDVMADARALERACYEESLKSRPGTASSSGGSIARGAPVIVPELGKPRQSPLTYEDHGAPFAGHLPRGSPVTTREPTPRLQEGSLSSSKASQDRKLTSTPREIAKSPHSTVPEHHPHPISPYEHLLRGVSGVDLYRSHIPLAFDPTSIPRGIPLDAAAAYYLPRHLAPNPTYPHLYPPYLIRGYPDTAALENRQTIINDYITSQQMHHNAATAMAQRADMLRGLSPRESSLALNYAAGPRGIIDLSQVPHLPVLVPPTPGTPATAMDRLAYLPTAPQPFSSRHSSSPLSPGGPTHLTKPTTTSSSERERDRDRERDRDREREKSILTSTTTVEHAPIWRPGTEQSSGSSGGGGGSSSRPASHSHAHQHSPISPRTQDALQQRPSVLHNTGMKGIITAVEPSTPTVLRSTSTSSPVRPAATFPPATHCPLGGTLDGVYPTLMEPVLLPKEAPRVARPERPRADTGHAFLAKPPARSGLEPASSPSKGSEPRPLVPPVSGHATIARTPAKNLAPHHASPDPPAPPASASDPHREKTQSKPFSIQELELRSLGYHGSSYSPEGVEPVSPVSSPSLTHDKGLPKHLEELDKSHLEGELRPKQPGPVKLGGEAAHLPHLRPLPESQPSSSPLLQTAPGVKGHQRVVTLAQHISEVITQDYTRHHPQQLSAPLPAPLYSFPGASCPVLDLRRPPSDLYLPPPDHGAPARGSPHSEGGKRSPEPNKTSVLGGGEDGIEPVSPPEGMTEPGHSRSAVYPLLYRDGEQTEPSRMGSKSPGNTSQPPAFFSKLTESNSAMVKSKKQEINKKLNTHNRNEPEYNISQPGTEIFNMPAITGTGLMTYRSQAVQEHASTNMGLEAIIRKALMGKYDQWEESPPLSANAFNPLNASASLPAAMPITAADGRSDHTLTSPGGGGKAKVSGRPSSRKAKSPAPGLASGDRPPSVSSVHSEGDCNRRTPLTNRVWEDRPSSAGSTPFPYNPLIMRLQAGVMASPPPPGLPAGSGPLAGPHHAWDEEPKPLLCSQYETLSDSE
T2 sequence (O88895 whole entry, looked up): as the sequence (O15379 whole entry, the tested form may be a part) above, with N241S counted along it
T2 sequence (Q8C7D2 whole entry, looked up): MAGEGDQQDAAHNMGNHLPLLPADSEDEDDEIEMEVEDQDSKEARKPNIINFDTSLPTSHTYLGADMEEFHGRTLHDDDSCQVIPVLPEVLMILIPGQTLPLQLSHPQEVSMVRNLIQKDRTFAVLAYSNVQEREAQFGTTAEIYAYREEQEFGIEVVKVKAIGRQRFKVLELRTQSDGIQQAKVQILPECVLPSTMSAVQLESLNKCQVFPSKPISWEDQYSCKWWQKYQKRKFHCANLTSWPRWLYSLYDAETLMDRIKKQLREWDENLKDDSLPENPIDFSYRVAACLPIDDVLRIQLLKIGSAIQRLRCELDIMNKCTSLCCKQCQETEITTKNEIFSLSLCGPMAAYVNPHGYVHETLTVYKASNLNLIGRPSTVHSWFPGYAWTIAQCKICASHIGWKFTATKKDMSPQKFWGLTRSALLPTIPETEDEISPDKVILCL

As for `Nc1cccc2c1C(=O)N(C1CCC(=O)NC1=O)C2=O` (centres undefined) [POMALIDOMIDE], the Activity entry in [1] is “Toxic”.

In general, IC50 refers to the concentration at which inhibition is half-maximal. With `Nc1ccccc1NC(=O)c1ccc(NC(=O)CCCNc2cccc3c2C(=O)N(C2CCC(=O)NC2=O)C3=O)cc1` (centres undefined), the viability at 24 h in [2] is greater than 80%. For the same compound, the IC50 amounted to 360 nM on Histone deacetylase 1, 1200 nM at Histone deacetylase 2 and 870 nM in [3]. Also, the result in [4] was inactive. In addition, the outcome in data set [5] was Active.

As for `O=C1CCC(N2C(=O)c3ccccc3C2=O)C(=O)N1` (centres undefined) [THALIDOMIDE], in data set [1], the Activity result is reported as “Toxic”.

`Nc1ccccc1NC(=O)c1ccc(NC(=O)CCCCNC(=O)CNc2cccc3c2C(=O)N(C2CCC(=O)NC2=O)C3=O)cc1` (centres undefined): the viability at 24 h in [2] is greater than 80%. For the same compound, the IC50 is 290 nM on Histone deacetylase 1, 620 nM on Histone deacetylase 2 and 520 nM in [3]. In addition, the outcome in [4] and in [9] was inactive. The result in data set [5], in [6], in [7] and in data set [8] was Active.

Consider `Nc1ccccc1NC(=O)c1ccc(NC(=O)CCCCCNc2cccc3c2C(=O)N(C2CCC(=O)NC2=O)C3=O)cc1` (centres undefined), for which the viability at 24 h in data set [2] was greater than 80%. Moreover, the IC50 on Histone deacetylase 1 turned out to be 220 nM; on Histone deacetylase 2 it was 970 nM; in data set [3] it was 540 nM. Further, the outcome in [4] was inactive. In addition, the result in [10] was Active.
